Measured values from ChEMBL document CHEMBL5696442, “Discovery of type II inhibitors of TGFβ-activated kinase 1 (TAK1) and mitogen-activated protein kinase kinase kinase kinase 2 (MAP4K2)” (J Med Chem, 2015).

Assays:
[1] = target: Serine/threonine-protein kinase 32C (Homo sapiens) (UniProt Q86UX6); assay: Inhibition of YANK3 Lys2 labeling site in human A-375 cells at 5 uM by KiNativ Profiling analysis relative to control; format: cell-based
[2] = target: Cyclin-dependent kinase 4 (Homo sapiens) (UniProt P11802); assay: Inhibition of CDK4 Lys2 labeling site in human A-375 cells at 5 uM by KiNativ Profiling analysis relative to control; format: cell-based
Sequence of Cyclin-dependent kinase 4 (Homo sapiens) (P11802 whole entry): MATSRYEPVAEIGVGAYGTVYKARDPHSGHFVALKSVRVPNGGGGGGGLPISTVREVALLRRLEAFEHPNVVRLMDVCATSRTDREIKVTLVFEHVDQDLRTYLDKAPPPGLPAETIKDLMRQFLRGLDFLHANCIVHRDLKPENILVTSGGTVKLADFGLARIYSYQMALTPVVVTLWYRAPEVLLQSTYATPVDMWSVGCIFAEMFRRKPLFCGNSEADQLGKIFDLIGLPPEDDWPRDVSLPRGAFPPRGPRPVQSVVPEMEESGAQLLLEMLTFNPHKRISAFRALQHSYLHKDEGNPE
How it was run: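 Live A375 melanoma cells were treated with compound at 5 or 0.5 μM. The cells were then lysed, and the lysates were labeled with a lysine-reactive ATP or ADP-biotin acyl probe (KiNativ). Inhibition is the compound's protection of each kinase labeling-site peptide from probe labeling, relative to untreated control.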

[3] = target: T1, Kinase suppressor of Ras 1 (Homo sapiens) (UniProt Q8IVT5); assay: Inhibition of KSR1 ACT labeling site harbouring SKNVFYDNGK in human A-375 cells at 0.05 uM by KiNativ Profiling analysis relative to control; format: cell-based
T1 sequence (whole entry): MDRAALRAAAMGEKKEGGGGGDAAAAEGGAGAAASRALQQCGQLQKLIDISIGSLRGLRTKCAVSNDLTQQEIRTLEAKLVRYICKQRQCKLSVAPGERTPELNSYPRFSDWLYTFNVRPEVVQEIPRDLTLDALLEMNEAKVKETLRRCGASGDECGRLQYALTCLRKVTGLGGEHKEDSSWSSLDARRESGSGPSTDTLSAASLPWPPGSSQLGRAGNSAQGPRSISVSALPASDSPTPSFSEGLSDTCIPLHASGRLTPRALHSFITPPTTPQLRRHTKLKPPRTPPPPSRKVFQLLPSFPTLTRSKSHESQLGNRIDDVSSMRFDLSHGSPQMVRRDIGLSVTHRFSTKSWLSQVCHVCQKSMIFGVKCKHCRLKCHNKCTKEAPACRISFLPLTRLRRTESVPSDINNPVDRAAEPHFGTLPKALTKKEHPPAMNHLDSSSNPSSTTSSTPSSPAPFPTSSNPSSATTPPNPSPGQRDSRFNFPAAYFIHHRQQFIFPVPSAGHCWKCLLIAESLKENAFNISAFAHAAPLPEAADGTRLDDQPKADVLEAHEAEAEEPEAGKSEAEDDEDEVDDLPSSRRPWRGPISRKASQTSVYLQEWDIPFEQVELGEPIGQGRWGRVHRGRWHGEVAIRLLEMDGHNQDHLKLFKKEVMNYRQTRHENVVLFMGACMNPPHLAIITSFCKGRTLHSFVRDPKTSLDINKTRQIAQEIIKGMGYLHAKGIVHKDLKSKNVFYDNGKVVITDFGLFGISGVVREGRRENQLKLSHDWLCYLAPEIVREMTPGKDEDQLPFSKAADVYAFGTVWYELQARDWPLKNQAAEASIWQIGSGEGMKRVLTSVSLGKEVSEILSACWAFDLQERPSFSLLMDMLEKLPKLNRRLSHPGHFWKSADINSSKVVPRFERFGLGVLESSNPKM

[4] = target: Serine/threonine-protein kinase SMG1 (Homo sapiens) (UniProt Q96Q15); assay: Inhibition of SMG1 ATP labeling site harbouring SYPYLFKGLEDLHLDER in human A-375 cells at 0.05 uM by KiNativ Profiling analysis relative to control; format: cell-based
[5] = target: Phosphatidylinositol 3-kinase catalytic subunit type 3 (Homo sapiens) (UniProt Q8NEB9); assay: Inhibition of PIK3C3 ATP labeling site in human A-375 cells at 0.05 uM by KiNativ Profiling analysis relative to control; format: cell-based
Sequence of Phosphatidylinositol 3-kinase catalytic subunit type 3 (Homo sapiens) (Q8NEB9 whole entry): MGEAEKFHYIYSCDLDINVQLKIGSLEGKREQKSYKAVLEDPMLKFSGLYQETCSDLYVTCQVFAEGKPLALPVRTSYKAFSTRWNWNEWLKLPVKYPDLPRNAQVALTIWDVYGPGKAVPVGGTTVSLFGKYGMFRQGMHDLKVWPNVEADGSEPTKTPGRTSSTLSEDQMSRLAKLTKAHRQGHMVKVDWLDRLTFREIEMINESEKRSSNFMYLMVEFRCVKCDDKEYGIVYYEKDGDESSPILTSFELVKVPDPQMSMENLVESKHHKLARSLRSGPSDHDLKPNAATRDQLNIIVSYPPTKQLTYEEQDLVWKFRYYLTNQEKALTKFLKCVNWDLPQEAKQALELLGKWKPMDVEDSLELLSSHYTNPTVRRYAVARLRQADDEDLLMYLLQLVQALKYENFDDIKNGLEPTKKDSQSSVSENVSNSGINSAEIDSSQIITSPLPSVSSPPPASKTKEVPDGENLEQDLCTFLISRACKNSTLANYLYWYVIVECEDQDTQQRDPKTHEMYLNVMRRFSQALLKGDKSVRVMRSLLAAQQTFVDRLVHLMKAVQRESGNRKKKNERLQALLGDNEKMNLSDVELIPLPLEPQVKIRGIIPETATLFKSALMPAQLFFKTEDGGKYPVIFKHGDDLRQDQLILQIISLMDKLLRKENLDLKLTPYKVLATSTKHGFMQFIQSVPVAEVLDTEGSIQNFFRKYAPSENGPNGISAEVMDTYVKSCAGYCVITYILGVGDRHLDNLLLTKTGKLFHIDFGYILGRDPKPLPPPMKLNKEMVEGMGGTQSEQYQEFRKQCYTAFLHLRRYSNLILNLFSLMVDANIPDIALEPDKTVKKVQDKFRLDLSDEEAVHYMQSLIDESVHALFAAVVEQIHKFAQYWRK

Ephrin type-A receptor 2 = Ephrin type-A receptor 2 (Homo sapiens, UniProt P29317); assay: Inhibition of EphA2 (unknown origin) ACT labeling site by KiNativ Profiling analysis
Sequence of Ephrin type-A receptor 2 (P29317 whole entry): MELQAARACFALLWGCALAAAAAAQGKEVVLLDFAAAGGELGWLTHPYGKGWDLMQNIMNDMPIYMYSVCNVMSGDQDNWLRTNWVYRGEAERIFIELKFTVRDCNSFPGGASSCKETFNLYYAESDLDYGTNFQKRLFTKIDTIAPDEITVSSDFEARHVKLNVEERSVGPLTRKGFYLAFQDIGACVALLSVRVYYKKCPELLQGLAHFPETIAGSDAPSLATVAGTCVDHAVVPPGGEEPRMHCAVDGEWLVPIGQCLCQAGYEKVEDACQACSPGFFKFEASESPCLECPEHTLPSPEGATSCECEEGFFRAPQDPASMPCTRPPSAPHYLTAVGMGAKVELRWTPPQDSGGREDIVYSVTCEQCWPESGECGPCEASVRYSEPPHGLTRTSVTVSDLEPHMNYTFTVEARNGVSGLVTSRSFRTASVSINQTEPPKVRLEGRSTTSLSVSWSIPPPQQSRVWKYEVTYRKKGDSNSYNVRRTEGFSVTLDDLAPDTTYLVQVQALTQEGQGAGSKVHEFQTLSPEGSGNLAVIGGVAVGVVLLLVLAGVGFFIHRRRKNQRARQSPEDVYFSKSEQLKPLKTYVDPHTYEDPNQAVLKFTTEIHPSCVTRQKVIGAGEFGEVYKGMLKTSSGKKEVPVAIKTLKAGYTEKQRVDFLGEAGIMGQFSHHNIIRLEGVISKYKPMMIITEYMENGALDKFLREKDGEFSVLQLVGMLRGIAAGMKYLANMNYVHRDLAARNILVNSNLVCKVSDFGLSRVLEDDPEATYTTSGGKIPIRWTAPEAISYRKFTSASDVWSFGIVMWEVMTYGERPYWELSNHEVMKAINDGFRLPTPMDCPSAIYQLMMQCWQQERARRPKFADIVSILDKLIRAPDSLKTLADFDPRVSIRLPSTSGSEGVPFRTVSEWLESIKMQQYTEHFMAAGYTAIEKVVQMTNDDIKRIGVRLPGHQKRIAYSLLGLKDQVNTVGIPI

[6] = target: Serine/threonine-protein kinase WNK1 (Homo sapiens) (UniProt Q9H4A3); assay: Inhibition of Wnk1 Lys2 labeling site in human A-375 cells at 5 uM by KiNativ Profiling analysis relative to control; format: cell-based
Sequence of Serine/threonine-protein kinase WNK1 (Homo sapiens) (Q9H4A3 whole entry, looked up): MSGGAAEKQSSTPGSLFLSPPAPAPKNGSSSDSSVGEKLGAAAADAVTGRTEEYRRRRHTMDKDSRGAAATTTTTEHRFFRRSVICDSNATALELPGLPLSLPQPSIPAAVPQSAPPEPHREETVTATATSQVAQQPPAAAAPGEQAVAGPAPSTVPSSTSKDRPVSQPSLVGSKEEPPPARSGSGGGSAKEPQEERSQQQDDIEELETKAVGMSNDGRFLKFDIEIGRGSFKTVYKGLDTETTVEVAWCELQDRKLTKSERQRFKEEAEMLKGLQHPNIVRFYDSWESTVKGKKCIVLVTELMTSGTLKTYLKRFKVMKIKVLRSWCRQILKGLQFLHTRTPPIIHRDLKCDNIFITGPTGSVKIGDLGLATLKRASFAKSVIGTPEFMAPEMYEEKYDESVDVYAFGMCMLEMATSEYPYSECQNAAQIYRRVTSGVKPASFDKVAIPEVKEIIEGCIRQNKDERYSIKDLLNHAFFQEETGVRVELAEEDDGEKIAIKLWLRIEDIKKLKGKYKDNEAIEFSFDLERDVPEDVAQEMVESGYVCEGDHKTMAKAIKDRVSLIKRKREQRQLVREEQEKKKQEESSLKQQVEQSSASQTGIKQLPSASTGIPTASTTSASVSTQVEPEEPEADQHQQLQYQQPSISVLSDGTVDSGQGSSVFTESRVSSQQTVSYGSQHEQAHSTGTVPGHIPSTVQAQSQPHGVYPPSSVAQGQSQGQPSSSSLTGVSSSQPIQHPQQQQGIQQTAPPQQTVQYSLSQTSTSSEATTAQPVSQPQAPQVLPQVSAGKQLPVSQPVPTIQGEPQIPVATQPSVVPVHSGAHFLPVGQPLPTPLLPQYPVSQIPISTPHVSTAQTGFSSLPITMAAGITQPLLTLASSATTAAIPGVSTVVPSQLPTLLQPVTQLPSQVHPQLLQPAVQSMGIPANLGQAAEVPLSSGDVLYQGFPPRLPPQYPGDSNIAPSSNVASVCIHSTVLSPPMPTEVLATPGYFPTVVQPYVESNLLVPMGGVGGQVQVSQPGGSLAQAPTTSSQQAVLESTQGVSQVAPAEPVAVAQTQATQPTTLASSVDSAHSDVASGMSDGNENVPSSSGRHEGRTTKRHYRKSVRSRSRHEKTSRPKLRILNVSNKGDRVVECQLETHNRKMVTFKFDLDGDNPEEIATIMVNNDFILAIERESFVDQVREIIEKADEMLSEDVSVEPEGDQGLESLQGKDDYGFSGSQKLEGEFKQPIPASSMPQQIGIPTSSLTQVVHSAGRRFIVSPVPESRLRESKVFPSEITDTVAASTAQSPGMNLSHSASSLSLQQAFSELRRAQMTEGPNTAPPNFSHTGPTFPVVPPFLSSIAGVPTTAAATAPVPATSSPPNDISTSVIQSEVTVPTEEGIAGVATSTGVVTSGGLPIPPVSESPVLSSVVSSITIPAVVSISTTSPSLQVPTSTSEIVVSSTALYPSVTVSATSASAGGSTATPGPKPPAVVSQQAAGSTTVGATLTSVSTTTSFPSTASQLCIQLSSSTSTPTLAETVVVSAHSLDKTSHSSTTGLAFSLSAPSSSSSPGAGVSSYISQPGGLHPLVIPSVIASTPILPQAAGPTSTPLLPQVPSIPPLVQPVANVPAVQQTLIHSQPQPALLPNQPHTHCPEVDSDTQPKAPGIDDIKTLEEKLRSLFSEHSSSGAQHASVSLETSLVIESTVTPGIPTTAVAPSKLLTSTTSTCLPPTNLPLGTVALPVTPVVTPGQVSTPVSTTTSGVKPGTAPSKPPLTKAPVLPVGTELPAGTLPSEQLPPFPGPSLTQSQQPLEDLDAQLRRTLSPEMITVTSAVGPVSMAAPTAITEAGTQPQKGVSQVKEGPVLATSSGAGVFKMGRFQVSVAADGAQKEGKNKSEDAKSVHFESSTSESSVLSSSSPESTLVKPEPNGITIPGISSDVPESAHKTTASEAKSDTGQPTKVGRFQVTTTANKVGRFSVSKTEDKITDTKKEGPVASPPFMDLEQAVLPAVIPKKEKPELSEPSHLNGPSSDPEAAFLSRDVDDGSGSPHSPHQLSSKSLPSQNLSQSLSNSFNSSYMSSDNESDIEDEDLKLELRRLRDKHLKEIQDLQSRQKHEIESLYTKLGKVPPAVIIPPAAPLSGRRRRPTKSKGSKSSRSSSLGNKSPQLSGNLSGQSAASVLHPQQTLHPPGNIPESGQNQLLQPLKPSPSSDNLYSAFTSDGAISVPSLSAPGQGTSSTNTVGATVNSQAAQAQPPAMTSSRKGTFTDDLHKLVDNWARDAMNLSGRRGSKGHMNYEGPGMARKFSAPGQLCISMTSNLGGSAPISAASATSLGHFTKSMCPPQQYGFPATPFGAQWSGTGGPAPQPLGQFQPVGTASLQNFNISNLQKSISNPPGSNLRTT

[7] = target: T2, Serine/threonine-protein kinase LATS2 (Homo sapiens) (UniProt Q9NRM7); assay: Inhibition of LATS2 Lys2 labeling site in human A-375 cells at 0.05 uM by KiNativ Profiling analysis relative to control; format: cell-based
T2 sequence (whole entry): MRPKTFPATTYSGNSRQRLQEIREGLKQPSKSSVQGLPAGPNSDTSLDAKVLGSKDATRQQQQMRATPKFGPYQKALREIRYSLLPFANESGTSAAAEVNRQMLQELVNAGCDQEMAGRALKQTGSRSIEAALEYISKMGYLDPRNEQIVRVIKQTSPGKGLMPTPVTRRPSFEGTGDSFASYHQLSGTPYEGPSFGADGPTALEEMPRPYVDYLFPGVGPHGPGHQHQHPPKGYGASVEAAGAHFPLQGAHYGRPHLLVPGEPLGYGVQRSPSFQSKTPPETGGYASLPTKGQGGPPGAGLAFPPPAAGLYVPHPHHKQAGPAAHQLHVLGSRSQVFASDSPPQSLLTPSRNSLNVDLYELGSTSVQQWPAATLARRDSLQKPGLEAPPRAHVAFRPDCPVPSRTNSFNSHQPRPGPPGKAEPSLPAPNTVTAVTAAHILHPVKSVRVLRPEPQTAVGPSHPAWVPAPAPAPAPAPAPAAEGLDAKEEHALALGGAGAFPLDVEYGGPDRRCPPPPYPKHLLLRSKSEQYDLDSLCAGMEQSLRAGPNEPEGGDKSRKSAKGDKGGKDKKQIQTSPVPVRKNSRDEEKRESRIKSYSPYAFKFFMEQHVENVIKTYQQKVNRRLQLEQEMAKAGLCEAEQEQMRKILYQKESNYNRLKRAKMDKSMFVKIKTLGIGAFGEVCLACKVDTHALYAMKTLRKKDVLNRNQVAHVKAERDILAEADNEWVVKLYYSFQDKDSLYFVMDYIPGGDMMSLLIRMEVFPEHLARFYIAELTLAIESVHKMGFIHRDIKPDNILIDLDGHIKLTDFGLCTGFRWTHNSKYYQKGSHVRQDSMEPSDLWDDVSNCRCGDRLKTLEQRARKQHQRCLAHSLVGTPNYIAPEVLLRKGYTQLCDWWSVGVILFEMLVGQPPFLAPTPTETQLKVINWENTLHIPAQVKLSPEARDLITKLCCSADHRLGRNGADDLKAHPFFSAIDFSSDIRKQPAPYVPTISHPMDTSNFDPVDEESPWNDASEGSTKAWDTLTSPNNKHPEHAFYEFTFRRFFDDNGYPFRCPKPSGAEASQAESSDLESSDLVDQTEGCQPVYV

[8] = target: Serine/threonine-protein kinase WNK1 (Homo sapiens) (UniProt Q9H4A3); assay: Inhibition of Wnk1 ACT labeling site in human A-375 cells at 5 uM by KiNativ Profiling analysis relative to control; format: cell-based
[9] = target: Mitogen-activated protein kinase kinase kinase kinase 4 (Homo sapiens, UniProt O95819); assay: Inhibition of ZC1/HGK Lys1 labeling site in human A-375 cells at 0.05 uM by KiNativ Profiling analysis relative to control; format: cell-based

Sequence of Serine/threonine-protein kinase 32C (Homo sapiens) (Q86UX6 whole entry): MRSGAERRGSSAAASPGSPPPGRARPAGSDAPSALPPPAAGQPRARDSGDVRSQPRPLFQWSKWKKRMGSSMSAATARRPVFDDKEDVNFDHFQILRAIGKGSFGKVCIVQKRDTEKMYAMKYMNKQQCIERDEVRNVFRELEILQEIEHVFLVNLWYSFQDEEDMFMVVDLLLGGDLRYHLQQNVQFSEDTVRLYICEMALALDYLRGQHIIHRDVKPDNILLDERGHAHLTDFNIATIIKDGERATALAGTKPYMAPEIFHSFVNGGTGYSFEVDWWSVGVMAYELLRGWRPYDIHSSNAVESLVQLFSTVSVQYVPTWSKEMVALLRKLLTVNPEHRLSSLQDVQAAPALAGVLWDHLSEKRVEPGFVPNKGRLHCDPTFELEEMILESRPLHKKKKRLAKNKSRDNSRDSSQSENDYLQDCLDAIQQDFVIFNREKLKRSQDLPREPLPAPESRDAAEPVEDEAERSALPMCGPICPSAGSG

| Structure (SMILES) | inhibition [1] [%] | inhibition [2] [%] | inhibition [3] [%] | inhibition [4] [%] | inhibition [5] [%] | IC50 (Ephrin type-A receptor 2) [nM] | inhibition [6] [%] | inhibition [7] [%] | inhibition [8] [%] | inhibition [9] [%] |
| --- | --- | --- | --- | --- | --- | --- | --- | --- | --- | --- |
| CCN1CCN(Cc2ccc(NC(=O)c3ccc(C)c(Oc4ccnc5[nH]ccc45)c3)cc2C(F)(F)F)CC1 | 16.2 | 2.9 | 37 | 15.6 | 33.3 | 773 | -5.5 | 14.3 | 14.4 | 42.1 |
| CCN1CCN(Cc2ccc(NC(=O)c3ccc(C)c(/C=C/c4cnc5[nH]ccc5c4OC)c3)cc2C(F)(F)F)CC1 | 12.7 | 6.7 | 8.6 | 31.7 | 38.2 | 77 | 14.3 | -3.3 | -4.5 | 43.4 |
